Reference: article PMC9121347 (Bioconjugate Chemistry, 2022)

Legend:
AD (APP/PS1) mice = experiment: Dynamic microPET/CT imaging, AD mice; assay type: in vivo, mouse; settings: AD (APP/PS1) vs normal (B6SJL) mice; any time point
[1] = system: phosphorylation of Akt in hCMEC/D3 monolayers; assay type: cell-based, human; settings: 100 nM, 20 min, 37 °C in DMEM, Western blot, n = 3
Summary of the method: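 hCMEC/D3 monolayers treated ± test compound (100 nM) in DMEM, 20 min, 37 °C, washed thrice with PBS, lysed in RIPA with protease/phosphatase inhibitors, protein by BCA. […] Blocked in 5% milk; anti-vinculin, Akt, p-Akt (S473) at 1:1000 overnight at 4 °C; dye-conjugated secondary at 1:2000, 1 h RT. p-AKT/AKT ratio, mean ± SD, unpaired t-test.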

CNc1ccc(-c2nc3ccc(O)cc3s2)cc1 [[^11C]PIB, N-methyl [^11C] 2-(4′-methylaminophenyl)-6-hydroxy-benzothiazole]
difference in uptake between normal and AD groups (brain and heart) (AD (APP/PS1) mice): neither of them showed any significant difference in the uptake between normal and AD groups at any time point

[18F]c1ccc(-c2ccc3c(c2)[nH]c2ccncc23)cn1 [[^18F]AV1451, 7-(6-[^18F]fluoropyridin-3-yl)-5H-pyrido[4,3-b]indole]
difference in uptake between normal and AD groups (brain and heart) (AD (APP/PS1) mice): neither of them showed any significant difference in the uptake between normal and AD groups at any time point

NOTA-insulin: insulin with p-SCN-Bn-NOTA linked to the lysine residue of chain B; labeling precursor
phosphorylation of Akt (p-AKT/AKT ratio) [1]: stimulated the phosphorylation of Akt
